From ChEMBL document CHEMBL4330076, “Quinazolin-2,4-dione-Based Hydroxamic Acids as Selective Histone Deacetylase-6 Inhibitors for Treatment of Non-Small Cell Lung Cancer” (J Med Chem, 2019)

Columns and labels:
Histone deacetylase 1 = Histone deacetylase 1 (Homo sapiens, UniProt Q13547); assay: Inhibition of human full-length recombinant HDAC1 expressed in baculovirus infected Sf9 insect cells using fluorogenic peptide RHKKAc as substrate after 2 hrs
Summary of the method: (§1)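 Run by an outside contract lab. IC50 was obtained from 10-point dose-response curves using threefold serial dilutions of compound from the top concentration.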

[1] = molecular target: T1, Protein deacetylase HDAC6 (Homo sapiens, UniProt Q9UBN7); assay: Inhibition of human full-length recombinant HDAC6 expressed in baculovirus infected Sf9 insect cells using fluorogenic peptide RHKKAc as substrate after 2 hrs
T1 sequence (Q9UBN7 whole entry): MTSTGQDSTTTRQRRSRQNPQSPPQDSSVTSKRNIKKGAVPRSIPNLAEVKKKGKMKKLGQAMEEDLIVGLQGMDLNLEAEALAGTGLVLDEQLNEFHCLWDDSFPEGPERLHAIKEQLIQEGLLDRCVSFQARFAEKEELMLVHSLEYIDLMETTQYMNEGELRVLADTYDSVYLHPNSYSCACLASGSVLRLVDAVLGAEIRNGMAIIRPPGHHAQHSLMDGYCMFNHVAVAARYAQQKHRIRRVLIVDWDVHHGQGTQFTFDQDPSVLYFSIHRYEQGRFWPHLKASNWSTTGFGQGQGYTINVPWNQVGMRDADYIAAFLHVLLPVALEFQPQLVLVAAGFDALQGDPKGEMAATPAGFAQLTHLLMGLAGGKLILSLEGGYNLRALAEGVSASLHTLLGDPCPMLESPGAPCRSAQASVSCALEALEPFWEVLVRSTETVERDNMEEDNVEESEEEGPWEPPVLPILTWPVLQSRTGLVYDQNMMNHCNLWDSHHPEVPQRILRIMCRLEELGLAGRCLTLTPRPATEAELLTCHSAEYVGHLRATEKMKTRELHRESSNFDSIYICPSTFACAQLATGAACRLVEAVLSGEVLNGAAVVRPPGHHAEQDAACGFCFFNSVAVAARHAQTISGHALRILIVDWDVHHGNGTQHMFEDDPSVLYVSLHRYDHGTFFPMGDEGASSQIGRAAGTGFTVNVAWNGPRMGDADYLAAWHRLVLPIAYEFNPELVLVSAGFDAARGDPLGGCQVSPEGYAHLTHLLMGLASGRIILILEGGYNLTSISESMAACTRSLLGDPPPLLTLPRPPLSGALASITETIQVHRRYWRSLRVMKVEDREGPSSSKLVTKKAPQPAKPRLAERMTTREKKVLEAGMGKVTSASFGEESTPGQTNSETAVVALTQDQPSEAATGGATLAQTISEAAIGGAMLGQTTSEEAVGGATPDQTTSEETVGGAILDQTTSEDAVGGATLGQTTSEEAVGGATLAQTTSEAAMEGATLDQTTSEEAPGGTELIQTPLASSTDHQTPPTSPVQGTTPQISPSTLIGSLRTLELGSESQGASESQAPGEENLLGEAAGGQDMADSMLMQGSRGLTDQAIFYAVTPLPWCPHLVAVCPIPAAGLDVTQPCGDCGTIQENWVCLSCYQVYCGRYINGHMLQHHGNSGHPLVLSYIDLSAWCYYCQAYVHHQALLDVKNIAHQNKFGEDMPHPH

Histone deacetylase 8 = molecular target: T2, Histone deacetylase 8 (Homo sapiens, UniProt Q9BY41); assay: Inhibition of human full-length recombinant HDAC8 expressed in baculovirus infected Sf9 insect cells using fluorogenic peptide RHKAcKAc as substrate after 2 hrs
T2 sequence (Q9BY41 whole entry): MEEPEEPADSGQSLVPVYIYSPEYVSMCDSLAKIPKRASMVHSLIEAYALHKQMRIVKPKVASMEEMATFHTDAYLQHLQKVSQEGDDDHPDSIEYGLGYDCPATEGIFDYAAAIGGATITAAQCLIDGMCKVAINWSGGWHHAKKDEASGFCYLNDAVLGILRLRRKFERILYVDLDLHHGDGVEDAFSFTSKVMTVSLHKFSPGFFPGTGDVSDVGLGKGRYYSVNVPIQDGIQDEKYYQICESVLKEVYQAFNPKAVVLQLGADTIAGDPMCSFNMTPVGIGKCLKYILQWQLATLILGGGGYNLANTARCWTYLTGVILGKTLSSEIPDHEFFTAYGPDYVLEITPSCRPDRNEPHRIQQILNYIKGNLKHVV

Histone deacetylase 11 = molecular target: T3, Histone deacetylase 11 (Homo sapiens, UniProt Q96DB2); assay: Inhibition of human full-length recombinant HDAC11 expressed in baculovirus infected Sf9 insect cells using fluorogenic peptide RHKKAc as substrate after 2 hrs; summary of the method: as §1
T3 sequence (Q96DB2 whole entry): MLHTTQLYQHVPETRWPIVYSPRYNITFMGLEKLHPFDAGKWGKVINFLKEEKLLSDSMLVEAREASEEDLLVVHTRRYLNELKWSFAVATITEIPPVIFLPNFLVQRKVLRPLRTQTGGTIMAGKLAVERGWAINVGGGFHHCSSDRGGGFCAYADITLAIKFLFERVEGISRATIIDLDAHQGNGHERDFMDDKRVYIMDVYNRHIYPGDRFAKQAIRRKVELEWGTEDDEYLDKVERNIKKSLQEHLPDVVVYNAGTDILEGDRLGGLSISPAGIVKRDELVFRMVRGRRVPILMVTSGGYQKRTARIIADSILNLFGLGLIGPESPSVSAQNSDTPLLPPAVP

[2] = molecular target: T1, Protein deacetylase HDAC6; assay: Inhibition of human full-length recombinant HDAC6 expressed in baculovirus infected Sf9 insect cells using Boc-Lys (Ac)-AMC as substrate preincubated for 10 mins followed by substrate addition and measured after 30 mins by fluorescence assay
A549 [3] = assay: Cytotoxicity against human A549 cells after 72 hrs by MTT assay; format: functional, cell-based; settings: A549, 72 h
Summary of the method: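 Human A549 lung cancer cells exposed to serial dilutions of inhibitor at 37 °C for 72 h. Cytotoxicity expressed as IC50.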

[4] = molecular target: T1, Protein deacetylase HDAC6; assay: Inhibition of human HDAC6 CD2 expressed in Escherichia coli BL21 (RIL) using Boc-Lys (Ac)-AMC as substrate preincubated for 10 mins followed by substrate addition and measured after 30 mins by fluorescence assay
[5] = tested on: Lewis lung carcinoma cell line; assay: Induction of apoptosis in mouse LL/2 cells assessed as late apoptotic cells at 10 uM after 24 hrs by Annexin V/propidium iodide staining-based flow cytometric analysis (reference value: 8.7%); format: functional
[6] = tested on: Lewis lung carcinoma cell line; assay: Induction of apoptosis in mouse LL/2 cells assessed as early apoptotic cells at 10 uM after 24 hrs by Annexin V/propidium iodide staining-based flow cytometric analysis (reference value: 1.8%); format: functional
[7] = tested on: Lewis lung carcinoma cell line; assay: Induction of alpha tubulin acetylation in mouse LL/2 cells at 10 uM after 24 hrs by Western blot analysis relative to control; format: functional
A549 [8] = assay: Induction of apoptosis in human A549 cells assessed as necrotic cells at 10 uM after 24 hrs by Annexin V/propidium iodide staining-based flow cytometric analysis (reference value: 1.1%); format: functional
A549 [9] = assay: Induction of apoptosis in human A549 cells assessed as early apoptotic cells at 10 uM after 24 hrs by Annexin V/propidium iodide staining-based flow cytometric analysis (reference value: 1.2%); format: functional
[10] = tested on: Lewis lung carcinoma cell line; assay: Cytotoxicity against mouse LL/2 cells at 10 uM after 72 hrs by MTT assay relative to control; format: functional; settings: in the assay text read “at 10 nM” for “at 10 uM”
Summary of the method: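 Mouse LL/2 cells treated with inhibitor alone or combined with paclitaxel for 3 days. Viability measured by MTT assay relative to untreated control.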

A549 [11] = assay: Induction of apoptosis in human A549 cells assessed as viable cells at 10 uM after 24 hrs by Annexin V/propidium iodide staining-based flow cytometric analysis (reference value: 96.2%); format: functional; settings: A549, 24 h, read-out: Activity
[12] = tested on: Lewis lung carcinoma cell line; assay: Induction of apoptosis in mouse LL/2 cells assessed as viable cells at 10 uM after 24 hrs by Annexin V/propidium iodide staining-based flow cytometric analysis (reference value: 82.3%); format: functional; settings: read-out: Activity
[13] = tested on: Lewis lung carcinoma cell line; assay: Cytotoxicity against mouse LL/2 cells after 72 hrs by MTT assay; format: functional, cell-based
A549 [14] = assay: Induction of apoptosis in human A549 cells assessed as late apoptotic cells at 10 uM after 24 hrs by Annexin V/propidium iodide staining-based flow cytometric analysis (reference value: 1.6%); format: functional
[15] = tested on: Lewis lung carcinoma cell line; assay: Induction of apoptosis in mouse LL/2 cells assessed as necrotic cells at 10 uM after 24 hrs by Annexin V/propidium iodide staining-based flow cytometric analysis (reference value: 7.3%); format: functional
[16] = AUC (0 to 24 hrs) in C57BL/6 mouse plasma at 40 mg/kg, po administered via gavage by LC-MS/MS analysis; format: ADME, organism-based; set-up: time < 24 hr, dose 40 mg/kg, route oral; settings: in vivo
[17] = AUC (0 to 24 hrs) in C57BL/6 mouse liver at 40 mg/kg, po administered via gavage by LC-MS/MS analysis; format: ADME, organism-based; set-up: dose 40 mg/kg, time < 24 hr, route oral; settings: in vivo
[18] = AUC (0 to 24 hrs) in C57BL/6 mouse kidney at 40 mg/kg, po administered via gavage by LC-MS/MS analysis; format: ADME, organism-based; set-up: time < 24 hr, dose 40 mg/kg, route oral; settings: in vivo
[19] = AUC (0 to 24 hrs) in C57BL/6 mouse lung at 40 mg/kg, po administered via gavage by LC-MS/MS analysis; format: ADME, organism-based; set-up: time < 24 hr, dose 40 mg/kg, route oral; settings: in vivo

Sequence of Histone deacetylase 1 (Q13547 whole entry): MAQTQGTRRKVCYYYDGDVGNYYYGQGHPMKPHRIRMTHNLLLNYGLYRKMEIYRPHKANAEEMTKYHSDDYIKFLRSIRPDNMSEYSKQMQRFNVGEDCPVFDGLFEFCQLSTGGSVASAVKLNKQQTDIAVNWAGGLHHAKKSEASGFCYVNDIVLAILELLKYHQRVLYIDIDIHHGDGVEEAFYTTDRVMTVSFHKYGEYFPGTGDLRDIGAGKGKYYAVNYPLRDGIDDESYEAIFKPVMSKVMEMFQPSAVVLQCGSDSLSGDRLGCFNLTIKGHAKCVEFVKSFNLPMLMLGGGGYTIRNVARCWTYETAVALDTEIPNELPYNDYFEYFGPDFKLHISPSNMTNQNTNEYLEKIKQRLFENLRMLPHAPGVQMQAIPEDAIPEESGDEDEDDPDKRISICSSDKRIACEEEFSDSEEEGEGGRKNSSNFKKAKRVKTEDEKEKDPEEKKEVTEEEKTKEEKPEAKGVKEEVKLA

SMILES	IC50 (Histone deacetylase 1)	IC50 [1]	IC50 (Histone deacetylase 11)	IC50 (A549 [3])	other results
O=C(NO)c1ccc(Cn2c(=O)n(CCc3ccccc3)c(=O)c3ccc(O)cc32)cc1		0.032 µM			
O=C(NO)c1ccc(Cn2c(=O)n(CCc3ccc(F)cc3)c(=O)c3ccccc32)cc1				3.65 µM	
O=C(NO)c1ccc(Cn2c(=O)n(CCc3ccccc3)c(=O)c3cc(F)ccc32)cc1				12.2 µM	
O=C(NO)c1ccc(Cn2c(=O)n(CCc3ccccc3)c(=O)c3ccc(F)cc32)cc1				3.92 µM	
CC(=O)O[C@H]1C(=O)[C@@]2(C)[C@H]([C@H](OC(=O)c3ccccc3)[C@]3(O)C[C@H](OC(=O)[C@H](O)[C@@H](NC(=O)c4ccccc4)c4ccccc4)C(C)=C1C3(C)C)[C@]1(OC(C)=O)CO[C@@H]1C[C@@H]2O [PACLITAXEL]					Activity [5]: 15.9%; Activity [6]: 4%; fold change (FC) [7]: 7.28; Activity (A549 [8]): 1%; Activity (A549 [9]): 2.9%; Activity [10]: 20%; viability at 10 µM (A549 [11]): 94.9%; viability at 10 µM [12]: 73.4%; IC50 [13]: 0.01 µM; Activity (A549 [14]): 1.2%; Activity [15]: 6.9%
O=C(CCCCCCNC(=O)c1cnc(N(c2ccccc2)c2ccccc2)nc1)NO [RICOLINOSTAT]				7.7 µM	AUC [16]: 308 ng·h/g; AUC [17]: 1442 ng·h/g; AUC [18]: 2493 ng·h/g; AUC [19]: 622 ng·h/g
O=C(CCCCCCC(=O)Nc1ccccc1)NO [VORINOSTAT]				2.24 µM	

The next lines start with results.

IC50 (Histone deacetylase 1)	IC50 [1]	IC50 (Histone deacetylase 11)	SMILES	IC50 (A549 [3])	other results
7.37 µM	0.02 µM	13.8 µM	COc1ccc(CCn2c(=O)c3ccccc3n(Cc3ccc(C(=O)NO)cc3)c2=O)cc1		IC50 (Histone deacetylase 8): 1.15 µM
	0.029 µM		O=C(NO)c1ccc(Cn2c(=O)n(CCc3ccccc3)c(=O)c3cccnc32)cc1	2.84 µM	Ki [2]: 0.00389 µM; Ki [4]: 0.0045 µM
> 10 µM		> 10 µM	O=C(NO)c1cc(Cn2c(=O)n(CCc3ccccc3)c(=O)c3ccccc32)cs1		
9.08 µM	0.005 µM	11.3 µM	O=C(NO)c1ccc(Cn2c(=O)n(CCc3ccc(O)cc3)c(=O)c3ccccc32)cc1		IC50 (Histone deacetylase 8): 0.845 µM
> 10 µM	4.63 µM	> 10 µM	O=C(NO)c1cccc(Cn2c(=O)n(CCc3ccccc3)c(=O)c3ccccc32)c1		
22.9 µM	0.02 µM	19.8 µM	O=C(NO)c1ccc(Cn2c(=O)n(CCc3ccccc3)c(=O)c3ccccc32)s1	13.5 µM	IC50 (Histone deacetylase 8): 0.097 µM
	0.012 µM		COc1ccccc1CCn1c(=O)c2ccccc2n(Cc2ccc(C(=O)NO)cc2)c1=O	11.8 µM	Ki [2]: 0.0021 µM; Ki [4]: 0.0026 µM
12.7 µM	0.024 µM		O=C(NO)c1ccc(Cn2c(=O)n(CCc3cccc(C(F)(F)F)c3)c(=O)c3ccccc32)cc1	6.03 µM	IC50 (Histone deacetylase 8): 1.76 µM
	0.022 µM		O=C(NO)c1ccc(Cn2c(=O)n(CCc3ccccc3)c(=O)c3ccc(Cl)cc32)cc1		
